# In ChEMBL document CHEMBL1926538, “3,5-Disubstituted-thiazolidine-2,4-dione analogs as anticancer agents: design, synthesis and biological characterization” (Eur J Med Chem, 2012):
# Calls of active or inactive are those of the source. No cut-off for these calls is given here.
# Legend:
# U-937 [1] = assay: Induction of apoptosis in human U937 cells assessed as early apoptotic cells at 10 uM after 18 hrs by annexinV-propidium iodide staining-based flow cytometric analysis (reference value: 4.3%); format: functional
# U-937 [2] = assay: Induction of apoptosis in human U937 cells assessed as necrotic cells at 3 uM after 18 hrs by annexinV-propidium iodide staining-based flow cytometric analysis (reference value: 0.7%); format: functional
# U-937 [3] = assay: Induction of apoptosis in human U937 cells assessed as late apoptotic cells at 3 uM after 6 hrs by annexinV-propidium iodide staining-based flow cytometric analysis (reference value: 13.8%); format: functional
# U-937 [4] = assay: Induction of apoptosis in human U937 cells assessed as early apoptotic cells at 3 uM after 6 hrs by annexinV-propidium iodide staining-based flow cytometric analysis (reference value: 4.6%); format: functional
# U-937 [5] = assay: Induction of apoptosis in human U937 cells assessed as viable cells at 3 uM after 6 hrs by annexinV-propidium iodide staining-based flow cytometric analysis (reference value: 80.3%); format: functional; conditions: U-937, 6 h, read-out: Activity
# U-937 [6] = assay: Induction of apoptosis in human U937 cells assessed as late apoptotic cells at 3 uM after 3 hrs by annexinV-propidium iodide staining-based flow cytometric analysis (reference value: 8.6%); format: functional
# U-937 [7] = assay: Induction of apoptosis in human U937 cells assessed as viable cells at 3 uM after 3 hrs by annexinV-propidium iodide staining-based flow cytometric analysis (reference value: 86.3%); format: functional; conditions: U-937, 3 h, read-out: Activity
# [8] = Growth inhibition of human NCI60 cells; format: functional
# U-937 [9] = assay: Antiproliferative activity in human U937 cells assessed as inhibition of DNA synthesis at 10 to 30 uM after 24 hr by [3H]thymidine incorporation assay; format: functional, cell-based
# Outline: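 U937 cells, 2 × 10⁴/well, incubated with compound at various concentrations for 1 h or 24 h in presence of 1 µCi [³H]-thymidine. Cells harvested and counted by liquid scintillation. Incorporation expressed as % inhibition versus control. Significance by one-way ANOVA.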
# [10] = biological target: Tyrosine-protein kinase SYK (Homo sapiens) (UniProt P43405); assay: Inhibition of SYK at 10 uM
# [11] = biological target: Serine/threonine-protein kinase Sgk1 (Homo sapiens) (UniProt O00141); assay: Inhibition of SGK1 at 10 uM
# [12] = biological target: Ribosomal protein S6 kinase alpha-1 (Homo sapiens) (UniProt Q15418); assay: Inhibition of RSK1 at 10 uM
# [13] = biological target: Dual specificity mitogen-activated protein kinase kinase 1 (Homo sapiens) (UniProt Q02750); assay: Inhibition of MEK1 at 10 uM
# Chain of Dual specificity mitogen-activated protein kinase kinase 1 (Homo sapiens) (Q02750 whole entry): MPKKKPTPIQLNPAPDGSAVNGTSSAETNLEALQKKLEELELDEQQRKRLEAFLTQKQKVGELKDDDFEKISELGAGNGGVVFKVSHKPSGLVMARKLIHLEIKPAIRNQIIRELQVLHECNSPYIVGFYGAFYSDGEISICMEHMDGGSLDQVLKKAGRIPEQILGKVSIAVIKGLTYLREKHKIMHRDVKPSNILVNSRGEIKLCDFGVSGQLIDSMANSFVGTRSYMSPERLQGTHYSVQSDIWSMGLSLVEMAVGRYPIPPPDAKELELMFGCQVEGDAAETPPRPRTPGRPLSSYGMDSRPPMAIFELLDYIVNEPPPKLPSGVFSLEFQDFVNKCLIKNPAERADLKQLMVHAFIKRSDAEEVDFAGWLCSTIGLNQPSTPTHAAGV
# [14] = biological target: MAP kinase-activated protein kinase 2 (Homo sapiens) (UniProt P49137); assay: Inhibition of MAPKAPK2 at 10 uM
# [15] = biological target: Tyrosine-protein kinase Lyn (Homo sapiens) (UniProt P07948); assay: Inhibition of LYN at 10 uM
# Chain of Tyrosine-protein kinase Lyn (Homo sapiens) (P07948 2-512 limits assumed): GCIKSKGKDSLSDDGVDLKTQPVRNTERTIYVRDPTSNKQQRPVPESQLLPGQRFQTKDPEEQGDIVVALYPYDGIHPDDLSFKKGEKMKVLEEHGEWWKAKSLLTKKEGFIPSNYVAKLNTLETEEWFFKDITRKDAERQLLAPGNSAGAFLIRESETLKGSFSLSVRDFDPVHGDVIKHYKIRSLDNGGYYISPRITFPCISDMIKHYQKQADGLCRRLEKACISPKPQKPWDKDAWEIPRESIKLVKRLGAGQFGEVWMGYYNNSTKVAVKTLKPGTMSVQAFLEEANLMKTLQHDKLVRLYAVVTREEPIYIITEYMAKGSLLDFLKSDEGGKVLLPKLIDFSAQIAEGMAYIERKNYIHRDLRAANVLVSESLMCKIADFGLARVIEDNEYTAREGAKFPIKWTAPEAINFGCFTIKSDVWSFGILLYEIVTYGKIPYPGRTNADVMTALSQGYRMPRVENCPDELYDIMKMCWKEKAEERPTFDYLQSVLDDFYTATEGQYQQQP
# [16] = biological target: Interleukin-1 receptor-associated kinase 4 (Homo sapiens) (UniProt Q9NWZ3); assay: Inhibition of IRAK4 at 10 uM
# Chain of Interleukin-1 receptor-associated kinase 4 (Homo sapiens) (Q9NWZ3 whole entry): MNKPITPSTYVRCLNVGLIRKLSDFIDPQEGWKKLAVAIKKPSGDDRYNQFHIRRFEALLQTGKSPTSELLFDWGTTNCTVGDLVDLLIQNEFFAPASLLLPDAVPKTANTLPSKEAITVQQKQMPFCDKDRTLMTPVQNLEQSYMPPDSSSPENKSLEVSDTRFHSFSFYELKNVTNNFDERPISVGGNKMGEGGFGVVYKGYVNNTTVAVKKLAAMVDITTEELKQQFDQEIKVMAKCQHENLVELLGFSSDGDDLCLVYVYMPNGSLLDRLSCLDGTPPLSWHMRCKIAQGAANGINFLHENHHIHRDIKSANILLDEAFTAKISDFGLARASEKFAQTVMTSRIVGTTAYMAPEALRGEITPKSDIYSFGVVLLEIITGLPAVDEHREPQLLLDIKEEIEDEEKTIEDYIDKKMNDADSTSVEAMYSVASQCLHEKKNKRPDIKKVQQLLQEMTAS
# [17] = biological target: Insulin receptor (Homo sapiens) (UniProt P06213); assay: Inhibition of INSR at 10 uM
# [18] = biological target: Insulin-like growth factor 1 receptor (Homo sapiens) (UniProt P08069); assay: Inhibition of IGF1R at 10 uM
# Chain of Insulin-like growth factor 1 receptor (Homo sapiens) (P08069 31-736 limits assumed): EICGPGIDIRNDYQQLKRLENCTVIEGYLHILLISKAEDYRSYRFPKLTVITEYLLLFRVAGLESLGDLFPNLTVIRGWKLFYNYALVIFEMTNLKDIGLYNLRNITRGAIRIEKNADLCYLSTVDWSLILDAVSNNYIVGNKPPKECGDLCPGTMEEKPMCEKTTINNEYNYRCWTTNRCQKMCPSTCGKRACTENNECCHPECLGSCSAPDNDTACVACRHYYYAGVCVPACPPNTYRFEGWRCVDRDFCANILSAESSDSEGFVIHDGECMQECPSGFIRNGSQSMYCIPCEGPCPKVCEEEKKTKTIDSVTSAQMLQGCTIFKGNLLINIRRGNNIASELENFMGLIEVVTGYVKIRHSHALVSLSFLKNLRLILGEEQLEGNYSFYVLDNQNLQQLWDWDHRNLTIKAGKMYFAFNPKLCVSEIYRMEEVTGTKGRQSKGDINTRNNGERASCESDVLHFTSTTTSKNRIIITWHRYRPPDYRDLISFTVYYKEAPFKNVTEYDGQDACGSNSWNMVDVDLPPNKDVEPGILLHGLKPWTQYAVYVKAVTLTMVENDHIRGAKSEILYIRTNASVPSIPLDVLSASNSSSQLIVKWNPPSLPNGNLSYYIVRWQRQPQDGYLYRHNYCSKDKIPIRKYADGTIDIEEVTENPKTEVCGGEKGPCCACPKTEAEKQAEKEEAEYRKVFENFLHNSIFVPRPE
# Chain of Insulin-like growth factor 1 receptor (Homo sapiens) (P08069 741-1367 limits assumed): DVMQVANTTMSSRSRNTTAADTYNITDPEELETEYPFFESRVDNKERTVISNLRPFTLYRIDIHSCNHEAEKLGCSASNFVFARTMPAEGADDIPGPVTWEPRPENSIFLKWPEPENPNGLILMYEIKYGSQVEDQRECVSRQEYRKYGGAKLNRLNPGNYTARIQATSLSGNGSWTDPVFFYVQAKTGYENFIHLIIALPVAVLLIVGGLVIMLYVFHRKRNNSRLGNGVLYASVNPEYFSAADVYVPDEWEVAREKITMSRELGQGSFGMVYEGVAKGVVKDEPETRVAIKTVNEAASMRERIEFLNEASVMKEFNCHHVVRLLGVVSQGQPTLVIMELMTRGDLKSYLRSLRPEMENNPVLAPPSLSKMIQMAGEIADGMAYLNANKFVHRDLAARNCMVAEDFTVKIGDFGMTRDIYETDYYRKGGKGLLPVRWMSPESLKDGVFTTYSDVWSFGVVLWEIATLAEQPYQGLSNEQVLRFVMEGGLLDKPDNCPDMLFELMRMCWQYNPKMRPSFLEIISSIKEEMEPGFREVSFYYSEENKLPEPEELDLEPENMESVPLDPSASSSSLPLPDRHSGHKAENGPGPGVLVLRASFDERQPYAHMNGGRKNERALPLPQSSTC
# [19] = biological target: Mitogen-activated protein kinase 3 (Homo sapiens) (UniProt P27361); assay: Inhibition of Erk1 at 10 uM
# Chain of Mitogen-activated protein kinase 3 (Homo sapiens) (P27361 whole entry): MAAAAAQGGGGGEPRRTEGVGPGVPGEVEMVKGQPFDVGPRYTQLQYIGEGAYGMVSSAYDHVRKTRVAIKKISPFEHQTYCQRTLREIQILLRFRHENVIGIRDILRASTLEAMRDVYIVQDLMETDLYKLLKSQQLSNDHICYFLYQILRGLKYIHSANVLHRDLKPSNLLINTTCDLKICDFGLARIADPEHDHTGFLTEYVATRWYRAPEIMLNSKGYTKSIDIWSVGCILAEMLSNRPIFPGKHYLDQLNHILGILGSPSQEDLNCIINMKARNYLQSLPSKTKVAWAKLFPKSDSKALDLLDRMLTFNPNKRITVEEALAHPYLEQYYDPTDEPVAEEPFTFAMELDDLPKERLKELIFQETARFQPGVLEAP
# [20] = biological target: MAP/microtubule affinity-regulating kinase 3 (Homo sapiens) (UniProt P27448); assay: Inhibition of c-TAK1 at 10 uM
# Chain of MAP/microtubule affinity-regulating kinase 3 (Homo sapiens) (P27448 whole entry, looked up): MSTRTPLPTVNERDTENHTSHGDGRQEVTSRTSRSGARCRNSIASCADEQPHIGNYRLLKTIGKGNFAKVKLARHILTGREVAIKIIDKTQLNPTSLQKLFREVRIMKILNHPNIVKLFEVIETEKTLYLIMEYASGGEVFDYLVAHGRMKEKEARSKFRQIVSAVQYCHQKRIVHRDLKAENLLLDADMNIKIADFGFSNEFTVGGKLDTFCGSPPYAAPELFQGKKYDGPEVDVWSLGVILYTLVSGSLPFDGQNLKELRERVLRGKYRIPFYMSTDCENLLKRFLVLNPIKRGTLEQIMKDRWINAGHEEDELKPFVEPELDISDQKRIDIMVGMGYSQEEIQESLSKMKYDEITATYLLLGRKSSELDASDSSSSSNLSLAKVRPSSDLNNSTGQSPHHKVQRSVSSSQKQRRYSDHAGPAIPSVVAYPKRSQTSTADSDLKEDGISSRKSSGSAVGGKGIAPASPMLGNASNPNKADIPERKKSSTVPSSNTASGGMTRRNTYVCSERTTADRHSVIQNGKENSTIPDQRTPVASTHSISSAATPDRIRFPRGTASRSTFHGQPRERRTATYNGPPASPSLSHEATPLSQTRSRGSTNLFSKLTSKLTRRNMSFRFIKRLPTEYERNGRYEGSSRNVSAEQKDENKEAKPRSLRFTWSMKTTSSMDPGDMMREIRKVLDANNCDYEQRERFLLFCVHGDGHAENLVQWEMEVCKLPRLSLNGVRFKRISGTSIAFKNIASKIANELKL
# [21] = biological target: RAF proto-oncogene serine/threonine-protein kinase (Homo sapiens) (UniProt P04049); assay: Inhibition of c-Raf at 10 uM
# Chain of RAF proto-oncogene serine/threonine-protein kinase (Homo sapiens) (P04049 whole entry): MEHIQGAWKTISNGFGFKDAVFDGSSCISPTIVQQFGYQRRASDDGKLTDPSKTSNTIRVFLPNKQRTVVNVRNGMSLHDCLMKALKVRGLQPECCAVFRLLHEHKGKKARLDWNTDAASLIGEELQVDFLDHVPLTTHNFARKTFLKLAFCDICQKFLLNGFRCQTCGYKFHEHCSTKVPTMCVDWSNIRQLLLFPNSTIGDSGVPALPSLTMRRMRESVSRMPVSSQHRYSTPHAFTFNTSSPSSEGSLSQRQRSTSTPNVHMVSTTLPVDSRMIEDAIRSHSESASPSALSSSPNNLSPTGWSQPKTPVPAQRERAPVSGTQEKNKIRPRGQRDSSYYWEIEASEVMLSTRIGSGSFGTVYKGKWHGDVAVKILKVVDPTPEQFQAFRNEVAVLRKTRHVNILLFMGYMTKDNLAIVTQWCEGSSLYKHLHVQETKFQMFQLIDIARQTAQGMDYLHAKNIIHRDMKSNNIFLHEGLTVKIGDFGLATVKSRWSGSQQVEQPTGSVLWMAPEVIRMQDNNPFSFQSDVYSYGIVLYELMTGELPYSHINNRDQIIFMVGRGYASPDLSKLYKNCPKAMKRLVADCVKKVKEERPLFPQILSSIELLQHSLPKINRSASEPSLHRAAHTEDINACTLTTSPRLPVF
# [22] = biological target: RAC-beta serine/threonine-protein kinase (Homo sapiens) (UniProt P31751); assay: Inhibition of AKT2 at 10 uM
# [23] = biological target: RAC-alpha serine/threonine-protein kinase (Homo sapiens) (UniProt P31749); assay: Inhibition of AKT1 at 10 uM
# Chain of RAC-alpha serine/threonine-protein kinase (Homo sapiens) (P31749 whole entry): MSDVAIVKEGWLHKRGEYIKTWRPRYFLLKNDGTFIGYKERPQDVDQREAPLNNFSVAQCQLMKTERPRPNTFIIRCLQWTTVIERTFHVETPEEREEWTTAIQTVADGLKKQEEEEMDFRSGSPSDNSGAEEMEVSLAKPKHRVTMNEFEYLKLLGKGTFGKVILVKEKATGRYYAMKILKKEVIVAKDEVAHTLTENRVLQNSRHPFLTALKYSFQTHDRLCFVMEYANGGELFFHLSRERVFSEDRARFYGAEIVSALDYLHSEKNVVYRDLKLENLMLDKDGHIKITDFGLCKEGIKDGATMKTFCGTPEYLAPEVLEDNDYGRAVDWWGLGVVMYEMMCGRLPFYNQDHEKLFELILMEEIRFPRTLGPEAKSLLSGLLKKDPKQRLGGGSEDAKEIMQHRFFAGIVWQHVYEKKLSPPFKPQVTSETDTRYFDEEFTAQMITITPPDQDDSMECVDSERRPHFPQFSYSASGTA
# [24] = biological target: MAP kinase p38 (Homo sapiens) (UniProt O15264+Q15759+Q16539+P53778); assay: Inhibition p38 phosphorylation in human U937 cells at 1 to 10 uM after 1 hr by Western blot analysis; format: cell-based; conditions: U-937
# Outline: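 p38 blot in U937: cells at 5 × 10⁵/mL in RPMI 1640 plus 10% FBS, exposed 1 h, sonicated in SDS sample buffer containing phosphatase inhibitors, boiled; immunoblot with primary antibody overnight at 4 °C, HRP secondary, chemiluminescent detection.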
# U-937 [25] = assay: inhibition of PI3K-mediated 4-EBP1 phosphorylation in human U937 cells 1 to 10 uM after 1 hr by Western blot analysis; format: cell-based
# Outline: (§1)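 Cells in RPMI 1640 with 10% heat-inactivated FBS, 37 °C, 5% CO2; treated in growing medium (DU145 24 h; U937 1 h at 5 × 10⁵/mL). Lysed by sonication in SDS sample buffer with protease inhibitors plus 1 mM orthovanadate and pyrophosphate, boiled 5 min. Blots blocked in 5% milk, primary antibodies 1:1000 overnight at 4 °C, HRP secondary 1:2000, chemiluminescence; α-tubulin loading control.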
# M12 = assay: Growth inhibition of human M12 cells after 24 hrs by MTS assay; format: functional, cell-based
# Outline: (§2)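 Cells in RPMI 1640 with 10% heat-inactivated FBS, seeded 2 × 10⁴ cells/well and exposed 24 h. MTS reagent added, then 1 h further incubation at 37 °C, 5% CO₂. Formazan absorbance read at 490 nm. Viability expressed as percentage of untreated controls.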
# DU-145 [26] = assay: Growth inhibition of human DU145 cells after 24 hrs by MTS assay; format: functional, cell-based; outline: as §2
# U-937 [27] = assay: Inhibition of PI3K-mediated Akt phosphorylation in human U937 cells at 3 uM after 1 hr by Western blot analysis; format: cell-based
# [28] = biological target: RAF proto-oncogene serine/threonine-protein kinase (Homo sapiens) (UniProt P04049); assay: Inhibition of raf-mediated MEK phosphorylation in human U937 cells at 3 uM after 1 hr by Western blot analysis; format: cell-based; conditions: U-937; outline: as §1
# U-937 [29] = assay: Growth inhibition of human U937 cells after 24 hrs by MTS assay; format: functional, cell-based; conditions: U-937, 24 h; outline: as §2
# U-937 [30] = assay: Cell cycle arrest in human U937 cells assessed as sub-diploid apoptotic fraction at 15 uM after 24 hrs by propidium iodide staining-based flow cytometric analysis; format: functional
# Outline: (§3)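 Cells cultured in RPMI 1640 with 10% FBS and treated 24 h at the indicated concentrations. Stained with propidium iodide for 4 h at 4 °C in the dark. Flow cytometry gave the percentage of cells in G₀/G₁, S, G₂/M and sub-G₁ phases.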
# U-937 [31] = assay: Cell cycle arrest in human U937 cells assessed as accumulation at S-phase at 15 uM after 24 hrs by propidium iodide staining-based flow cytometric analysis; format: functional; outline: as §3
# U-937 [32] = assay: Cell cycle arrest in human U937 cells assessed as accumulation at S-phase at 10 uM after 24 hrs by propidium iodide staining-based flow cytometric analysis; format: functional; outline: as §3
# DU-145 [33] = assay: Induction of apoptosis in human DU145 cells assessed as necrotic cells at 20 uM after 24 hrs by annexinV-propidium iodide staining-based flow cytometric analysis (reference value: 2.1%); format: functional
compound,measurement,setting,value
NCCN1C(=O)S/C(=C\CCC2CCCCC2)C1=O,Activity,U-937 [1],15%
same,Activity,U-937 [2],0.7%
same,Activity,U-937 [3],16.5%
same,Activity,U-937 [4],3.8%
same,viability at 3 µM,U-937 [5],75.7%
same,Activity,U-937 [6],7.7%
same,viability at 3 µM,U-937 [7],86.9%
same,GI50,[8],1400 nM
same,Activity,U-937 [9],Active
same,inhibition,[10],9%
same,inhibition,[11],14%
same,inhibition,[12],2%
same,inhibition,[13],69%
same,inhibition,[14],3%
same,inhibition,[15],0%
same,inhibition,[16],-1%
same,inhibition,[17],-2%
same,inhibition,[18],-5%
same,inhibition,[19],21%
same,inhibition,[20],6%
same,inhibition,[21],-1%
same,inhibition,[22],8%
same,inhibition,[23],3%
same,inhibition,[24],inactive
same,inhibition,U-937 [25],Active
same,growth inhibition (GI),M12,Active
same,growth inhibition (GI),DU-145 [26],Active
same,inhibition,U-937 [27],Active
same,inhibition,[28],Active
same,IC50,U-937 [29],3400 nM
same,Activity,U-937 [30],64.3%
same,Activity,U-937 [31],31.4%
same,Activity,U-937 [32],23.6%
same,Activity,DU-145 [33],3.2%
